An excerpt weighted towards active compounds, which were near 2.8% of everything screened.
mABHD4 FP = inhibitors of mouse ABHD4. inhibition, % at 8.92 µM. actives 0.54% (n = 370,000). Q8VD66. purified mABHD4, FP-Rh probe fluorescence polarization;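 active means inhibition exceeding the mean over every tested compound plus 3 SD, cut at about 30% in these data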;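 further: 0% = plate median of compound wells and 100% = S159A mutant with DMSO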
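Assay system: wild-type mouse ABHD4 protein; compound: single nominal dose of 8.92 µM, 0.89% DMSO final; schedule: 45 min + 60 min at 25 °C; measured by: FP readout, ex 525 nm / em 598 nm; evaluation: % inhibition of FP-Rh probe binding versus controls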
PAFAH2 FP inh = inhibitors of human PAFAH2 | Q99487 | recombinant PAFAH2, FP-rhodamine activity probe, fluorescence polarization | inhibition, % at 3.39 µM | actives 0.99% (n = 340,000);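 active means inhibition above the mean over all tested compounds plus 3 SD, cut at about 30% in these data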;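 further: inhibitors block probe labeling of enzyme so polarization drops; 0% = enzyme with DMSO and 100% = wells lacking PAFAH2 protein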
PAFAH1B2 inh = PAFAH1B2 (human) inhibition; inhibition, % at 3.39 µM; actives 1.2% (n = 340,000); recombinant PAFAH1B2, FP-rhodamine activity probe, fluorescence polarization; P68402;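 active means inhibition above the mean of all tested compounds plus 3 SD, cut at about 24% in these data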;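 further: 0% = enzyme with DMSO and 100% = wells lacking PAFAH1B2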
Target sequence (P68402 whole entry, looked up): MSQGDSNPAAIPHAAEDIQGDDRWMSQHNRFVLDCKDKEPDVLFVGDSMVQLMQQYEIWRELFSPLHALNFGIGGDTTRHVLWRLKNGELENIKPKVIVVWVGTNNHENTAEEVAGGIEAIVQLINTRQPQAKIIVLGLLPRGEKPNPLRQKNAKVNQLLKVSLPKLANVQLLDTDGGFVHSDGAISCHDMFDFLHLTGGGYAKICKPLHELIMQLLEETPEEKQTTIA
HTRA1 inhibitor = HTRA1 (human) protease inhibition | AID 504803 | recombinant HTRA1, FP-rhodamine activity-based probe, fluorescence polarization | Q92743 | actives 0.5% (n = 340,000) | inhibition, % at 5.96 µM; in the data active means inhibition above about 36%;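 further: 0% = enzyme with DMSO and 100% = wells lacking enzyme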
pPAFAH FP inh = pPAFAH (human) enzyme inhibition; AID 463082; recombinant pPAFAH, FP-rhodamine probe fluorescence polarization; actives 1.5% (n = 330,000); inhibition, % at 3.39 µM;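 active means inhibition above the mean inhibition across the screen plus 3 SD, cut at about 25% in these data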;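 further: inhibitors block binding of the rhodamine activity-based probe so polarization drops; 0% = enzyme with DMSO and 100% = wells lacking pPAFAH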
Target sequence (Q13093 whole entry, looked up): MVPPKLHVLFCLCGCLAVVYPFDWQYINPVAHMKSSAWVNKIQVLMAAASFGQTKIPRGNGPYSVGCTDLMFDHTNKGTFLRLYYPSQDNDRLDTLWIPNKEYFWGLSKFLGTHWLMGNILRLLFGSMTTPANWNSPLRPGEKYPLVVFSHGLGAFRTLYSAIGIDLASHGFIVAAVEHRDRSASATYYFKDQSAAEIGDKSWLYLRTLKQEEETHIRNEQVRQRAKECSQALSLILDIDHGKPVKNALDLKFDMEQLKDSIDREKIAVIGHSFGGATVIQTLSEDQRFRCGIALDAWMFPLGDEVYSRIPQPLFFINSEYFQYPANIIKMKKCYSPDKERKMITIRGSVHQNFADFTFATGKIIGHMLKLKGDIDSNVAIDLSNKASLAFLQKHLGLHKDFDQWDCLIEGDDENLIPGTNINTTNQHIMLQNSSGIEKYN
PAFAH1B3 inh = inhibitors of human PAFAH1B3 | recombinant PAFAH1B3, FP-rhodamine probe, fluorescence polarization | inhibition, % at 3.39 µM | actives 0.28% (n = 340,000);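 active means inhibition above the screen-wide average of all tested compounds plus 3 SD, cut at about 25% in these data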;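 further: 0% = enzyme with DMSO only and 100% = wells lacking PAFAH1B3 protein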
* hit, by the source's call; nt = no result shown.

SMILES	mABHD4 FP	PAFAH2 FP inh	PAFAH1B2 inh	HTRA1 inhibitor	pPAFAH FP inh	PAFAH1B3 inh
O=C(CSc1nc2ccsc2c(=O)n1CC1CCC(C(=O)O)CC1)c1ccc(F)cc1 (stereo not drawn)	3	6	5	-10	1	3
COc1ccc2c(c1)C[C@@H]1CC(C)(C)CN1S2(=O)=O	0	nt	nt	nt	nt	nt
N#Cc1c(SCC(=O)Nc2ccccc2C(F)(F)F)sc2c(O)cc(=O)[nH]c12	-28	7	6	-21	27*	9
O=C(C[n+]1cnn(CC(=O)c2ccc(Cl)cc2Cl)c1)c1ccc([N+](=O)[O-])cc1	14	-6	-2	20	25*	7
O=C(COC(=O)C12CC3CC(CC(Cl)(C3)C1)C2)Nc1ccc2[nH]c(=O)[nH]c2c1	-3	7	28*	2	6	5
Cc1ccc(N=C2NC(=O)CS2)cc1	6	9	5	-6	4	3
Clc1ccc(SCCn2ccnc2)cc1	-8	1	35*	-1	0	7
Cc1ccccc1-n1c(C)cc(/C=C(\C#N)C(=O)NCC2CCCO2)c1C (stereo not drawn)	1	0	1	-6	26*	-1
O=C(Oc1ccc(C(=S)N2CCOCC2)cc1Cl)c1ccccc1F	-3	2	4	-1	10	8
O=C(Nc1ccc2c(c1)OCO2)N1CCC(c2nc3ccc(Cl)cc3[nH]2)CC1	7	nt	nt	nt	nt	nt
O=C(Nc1ccc(S(=O)(=O)Nc2ncccn2)cc1)C12CC3CC(CC(Cl)(C3)C1)C2	1	6	30*	4	13	10
Nc1c(C(=O)OCC(=O)Nc2cccc([N+](=O)[O-])c2)[nH]c(=O)[nH]c1=O	nt	7	10	4	25*	12
O=[N+]([O-])c1cc(/C=N\Nc2ccccn2)ccc1Cl	9	3	4	6	-1	7
COc1ccc(C(=O)CC(=O)Nc2ccc([N+](=O)[O-])cc2)cc1	-15	7	-9	30	27*	-34
O=C(NCc1ccccc1)c1cccc(COc2ccc3c(c2)CCC3)c1	-21	-13	3	-44	8	-6
CCc1ccccc1NC(=O)CSc1ccsc1[N+](=O)[O-]	14	7	1	5	25*	2
Cc1ccc(CNC(=O)CO/N=C/c2ccc(C(C)(C)C)cc2)cc1	-10	-6	29*	-20	7	3
Clc1ccc(CN2CCN(N=Cc3c4ccccc4cc4ccccc34)CC2)cc1	2	nt	nt	nt	nt	nt
O=C(OCc1ccccc1)[C@H](Cc1ccccc1)NC(=O)[C@@H]1CC=C[C@@H]2CCN(C3CCCCC3)C(=O)[C@@H]21	10	nt	nt	nt	nt	nt
c1ccc(CCn2nnc(-c3ccc(N4CCOCC4)cc3)n2)cc1	-6	nt	nt	nt	nt	nt
Cc1ccccc1CN1CCCCC(NC(=O)C2CCCCC2)C1=O (stereo not drawn)	4	nt	nt	nt	nt	nt
CC1CCC2(CC1)CCN(CCCOC(=O)Nc1ccc3c(c1)OCO3)C2=O (stereo not drawn)	4	nt	nt	nt	nt	nt
O=C(CCSCCC(=O)NN=Cc1ccccc1O)NN=Cc1ccccc1O	1	-6	11	-8	nt	2
CCCCNC(=O)c1cccc(S(=O)(=O)N2CC3(C)CC2CC(C)(C)C3)c1 (stereo not drawn)	-6	8	36*	-4	2	1
COc1cc(C(C)=O)ccc1OCC(O)CN(CCO)Cc1ccccc1 (stereo not drawn)	1	7	-3	12	32*	-3
SMILES	mABHD4 FP	PAFAH2 FP inh	PAFAH1B2 inh	HTRA1 inhibitor	pPAFAH FP inh	PAFAH1B3 inh
Cc1cc(NC(=O)COC(=O)CNS(=O)(=O)c2ccc(C)c(C)c2)no1	3	5	6	-5	7	11
Cc1ccc(S(=O)(=O)Nc2ccc(S(=O)(=O)NCC3CCCO3)cc2)cc1 (stereo not drawn)	0	1	43*	4	3	1
O=C1NN(c2ccc(Cl)cc2)C(=O)/C1=C\c1ccc(-c2cccc(C(=O)O)c2)o1	23	36*	21	5	nt	27*
O=C(N[C@@H](Cc1ccccc1)C(=O)N1CCN(S(=O)(=O)c2ccc(F)cc2)CC1)c1ccco1	4	3	24*	4	nt	12
C[C@H]1COc2cc(Br)ccc2S(=O)(=O)N1Cc1cn(CCC2OCCO2)nn1	-2	nt	nt	nt	nt	nt
O=C(COC(=O)CSc1ccc(F)cc1)NCCCc1ccccc1	6	9	29*	5	19	1
CCOc1ccc(NS(=O)(=O)c2ccc(-c3cnc(C4CC4)o3)cc2)cc1	-7	0	8	-26	31*	3
Cc1cccc(C(=O)NNC(=O)C23CC4CC(CC(C4)C2)C3)c1O	5	31*	37*	11	11	5
CCCCN(C)c1nc(C)nc2c1nnn2Cc1ccccc1	-4	nt	nt	nt	nt	nt
Cc1cccc(OCC(=O)Nc2ccc(N3CCN(C(=O)c4ccccc4)CC3)cc2)c1C	1	-4	-2	-3	8	6
O=C(CN(CCc1ccccc1)S(=O)(=O)c1cccs1)N1CCOCC1	2	nt	nt	nt	nt	nt
COc1ccccc1-c1ccc(OCCCN2CCC(C(O)(c3ccccc3)c3ccccc3)CC2)cc1	23	nt	nt	nt	nt	nt
O=C1NC[C@H](c2ccccc2)OC(=O)[C@@H](Cc2ccc(F)cc2)C/C=C\C[C@H]1CC(=O)N(CCO)Cc1ccccc1	2	3	16	-28	0	11
COc1cccc(CN(C)C(=O)c2ccc(COc3ccc(Cl)cc3)cc2)c1OC	3	-7	25*	-33	8	-3
NS(=O)(=O)c1ccc(NC(=O)CSc2nc3ccccc3n2-c2ccccc2)cc1	-28	-15	-3	-10	32*	-15
Cc1ccc(S(=O)(=O)NCCCCC(NC(=O)OC(C)(C)C)C(=O)O)cc1 (stereo not drawn) (tested in a mixture with another compound)	-3	-2	5	-5	3	0
N#Cc1c(SCC(=O)Nc2ccc(Cl)cc2Cl)sc2c(O)cc(=O)[nH]c12	-2	10	1	-27	30*	8
Nc1ncc(Br)cc1S(=O)(=O)NCCC(=O)NCCc1ccc(Cl)cc1	-3	2	26*	-14	5	2
O=C(CSc1nnc(-c2cnccn2)n1-c1ccccc1)c1ccc(F)cc1	11	nt	nt	nt	nt	nt
O=C(Cc1ccc(Cl)cc1)N1CCc2ccccc2C1	4	0	6	-4	8	0
CCN(C(=O)COc1cc(=O)n(CC)c2ccccc12)c1cccc(Cl)c1	-5	15	6	-3	27*	1
COc1cccc(C2c3c(ncn(-c4ccccc4)c3=N)Oc3ccc4ccccc4c32)c1 (stereo not drawn)	-79	nt	nt	nt	nt	nt
CSc1ccc(C2C(C#N)=C(N)Oc3c2ccc(=O)c2c(C)oc(C)c32)cc1 (stereo not drawn)	19	24	2	36	31*	3
COC(=O)c1cc(C)oc1C	-2	nt	nt	nt	nt	nt

Compound activity deposited in PubChem BioAssay by The Scripps Research Institute Molecular Screening Center.
